Source: PubChem BioAssay
Records with an inconclusive call do not appear.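 How the source made its calls, unless noted: active means cell viability at or below a set limit in both duplicate runs, the limit being the all-compound median minus 4 SD (cut at about 23% in these data, passing the limit was not always enough); inconclusive means no clear call, values can overlap the other calls; inactive means the rest.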

Tests used:
[1] = OD615 S. cerevisiae growth inhibition, permissive medium, pilot counter-assay, permissive growth control for S. cerevisiae lifespan shortening project (AID 705;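 active means growth inhibition above 25% in both replicates, a cutoff set 3 SD above the mean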); details: OD615, 24 h, at 10 µM, stronger effect = higher value
Summary of the method: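 assay system = Saccharomyces cerevisiae strain carrying genetically modified DeaD replicative-lifespan system | technique = absorbance (optical density) at 615 nm | buffer or medium = permissive raffinose/galactose medium | timing = cells pre-grown 4 h, then 24 h compound exposure, 30 °C humidified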

[2] = Restrictive medium S. cerevisiae growth inhibition, OD615, pilot screen of yeast lifespan reduction project, restrictive growth control (AID 706;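 active means growth inhibition above a set limit, 3 SD over mean compound inhibition, in both replicates, cut at about 43% in these data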;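 further: modified DeaD lifespan yeast strain shifted to restrictive glucose medium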); details: OD615, 48 h, at 10 µM, stronger effect = higher value
Summary of the method: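 System: modified S. cerevisiae. Buffer or medium: CSMM-D glucose medium. Incubation: 4 h pre-growth plus 48 h compound exposure, 30 °C. Detection: absorbance (optical density) measured at 615 nm.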

[3] = viability gain of MRP-1-high H69AR cells under doxorubicin, pilot screen, MRP-1 activator project, CellTiter-Glo, duplicate (AID 807;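 active means viability increase at or above a cutoff of the median across tested compounds plus 3 SD, cut at about 8.5% in these data, passing the limit was not always enough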;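 further: compound pretreatment 18-22 h then 72 h combined with doxorubicin; 0% = doxorubicin alone and 100% = vehicle without doxorubicin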); details: H69AR viability with doxorubicin, CellTiter-Glo luminescence; at 10 µM; stronger effect = higher value
[4] = growth suppression of beta-catenin knockout HCT116, pilot screen, human colon tumor cells (AID 823); details: CellTiter-Glo, 60 h, at 10 µM, stronger effect = lower value;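 further: 0% = wells killed by 20 µM Hyamine and 100% = untreated DMSO cell wells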
[5] = growth suppression of PTEN-deleted HCT116, pilot screen, cell-based, HCT116 clonal line, CellTiter-Glo (AID 824;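 active means viability at or below 27.92% in each of two runs, the all-compound median minus 4 SD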;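 further: 0% = 20 µM Hyamine control and 100% = vehicle cell control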); details: 60 h, at 10 µM, stronger effect = lower value
[6] = inhibitors of the yeast RAM network, pilot screen, dse1pr::URA3 reporter, 5-FOA selection (AID 869;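 active means inhibition over a set limit, the all-compound mean plus 3 SD, in both replicate runs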;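 further: 0% = DMSO wells with no growth and 100% = 10 µM 1-NA-PP1 with full growth; RAM network block rescues cells from 5-FOA so hits raise OD615 growth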); details: S. cerevisiae dse1pr::URA3 5-FOA growth, OD615, 2 d; at 10 µM; stronger effect = higher value; strain carries analog-sensitive mutant Cbk1 kinase
[7] = RAM signaling pathway blockade in yeast – S. cerevisiae, Pdr1DBD-CYC8 efflux-inhibited sensitized strain, primary screen (AID 1298;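 active means RAM network inhibition above 8.4% in each of two replicates, 3 SD over the compound average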;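 further: 0% = DMSO untreated cells without growth and 100% = 10 µM 1-NA-PP1 full growth; higher means more yeast growth rescued from 5-FOA killing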); details: S. cerevisiae cbk1-as DSE1-URA3 strain, 5-FOA growth OD615, 2 d; at 50 µM; stronger effect = higher value

O=C(Cn1nc(Cc2cccnc2)c2ccccc2c1=O)NCCCN1CCCC1=O
inactive: growth inhibition [1] 3.02% | growth inhibition [2] -5.47% | viability increase [3] -0.8% | viability [4] 103% | viability [5] 97.3% | inhibition [6] 0.75% | RAM network inhibition [7] 0.25%

Nc1nc(NC(=O)c2ccco2)nn1-c1ccccc1
inactive: growth inhibition [1] -11.7% | growth inhibition [2] 1.96% | viability increase [3] -2.61% | viability [4] 93.8% | viability [5] 98.6% | inhibition [6] -0.025% | RAM network inhibition [7] 5.17%

CCOc1ccc(C2CC(c3cccc(OC)c3)Nc3ncnn32)cc1 (stereo not given)
inactive: growth inhibition [1] -2.08% | growth inhibition [2] -1.26% | viability increase [3] -0.82% | viability [4] 94% | viability [5] 90% | inhibition [6] 1.15% | RAM network inhibition [7] 1.4%

Cc1nn(-c2ccccc2)c(Cl)c1C(=O)Nc1c(C)n(C)n(-c2ccccc2)c1=O
inactive: growth inhibition [1] -9% | growth inhibition [2] -23% | viability increase [3] -0.99% | viability [4] 102% | viability [5] 94.3% | inhibition [6] 0.935% | RAM network inhibition [7] 3.15%

Cn1c(=O)c2c(nc(CN3CCN(CCO)CC3)n2Cc2ccccc2Cl)n(C)c1=O
inactive: growth inhibition [1] 4.8% | growth inhibition [2] -2.67% | viability increase [3] -3.91% | viability [4] 98.2% | viability [5] 96.2% | inhibition [6] 0.875% | RAM network inhibition [7] 4.94%

COc1ccc(N2CCN(C(=O)c3ccc4nc(N5CCCCC5)sc4c3)CC2)cc1
inactive: growth inhibition [1] 9.87% | growth inhibition [2] 6.32% | viability increase [3] 0.49% | viability [4] 101% | viability [5] 87% | inhibition [6] 2.52% | RAM network inhibition [7] 6.15%

CCOC(=O)Cc1nnc(NC(=O)C(CC)Sc2nc(C)cc(=O)[nH]2)s1 (stereo not given)
inactive: growth inhibition [1] 6.95% | growth inhibition [2] 22.4% | viability increase [3] -0.54% | viability [4] 83.4% | viability [5] 96.7% | inhibition [6] 2.96% | RAM network inhibition [7] 2.97%

CCc1ccc(C2CC(c3cccc(Cl)c3)n3nc(N)nc3N2)cc1 (stereo not given)
inactive: growth inhibition [1] -3.09% | growth inhibition [2] 10.4% | viability increase [3] -3.92% | viability [4] 71.5% | viability [5] 65.6% | inhibition [6] 2.25% | RAM network inhibition [7] 9.11%

Nc1cccc(-n2nncc2-c2ccc(Cl)cc2)c1
inactive: growth inhibition [1] -6.67% | growth inhibition [2] -5.47% | viability increase [3] -1.43% | viability [4] 99.3% | viability [5] 91.8% | inhibition [6] 1.98% | RAM network inhibition [7] 3.64%

COc1cccc(C2CC(c3cccc(Br)c3)n3nc(N)nc3N2)c1 (stereo not given)
inactive: growth inhibition [1] 2.54% | growth inhibition [2] 4.69% | viability increase [3] -0.49% | viability [4] 96.7% | viability [5] 90.3% | inhibition [6] 0.475% | RAM network inhibition [7] 5.95%

O=c1c2cnn(-c3ccccc3)c2ncn1Cc1cccc(Cl)c1
inactive: growth inhibition [1] 2.21% | growth inhibition [2] 2.59% | viability increase [3] 3.21% | viability [4] 102% | viability [5] 91.7% | inhibition [6] 3.21% | RAM network inhibition [7] 6.55%

Cc1nc2ccc(S(=O)(=O)NC(C(=O)N3CCn4c3nc3ccccc34)C(C)C)cc2s1 (stereo not given)
inactive: growth inhibition [1] 0.9% | growth inhibition [2] 8.13% | viability increase [3] -1.67% | viability [4] 102% | viability [5] 97.2% | inhibition [6] 1.02% | RAM network inhibition [7] 5.83%

CCN(CC)S(=O)(=O)c1ccc(Cl)c(C(=O)Nc2nnc(C)s2)c1
inactive: growth inhibition [1] -6.93% | growth inhibition [2] 1.45% | viability increase [3] 0.43% | viability [4] 93.1% | viability [5] 95.7% | inhibition [6] -0.08% | RAM network inhibition [7] 4.33%

Cc1cccc(C)c1OCC(O)Cn1ccnc1C (stereo not given)
inactive: growth inhibition [1] 1.01% | growth inhibition [2] 0.215% | viability increase [3] -1.6% | viability [4] 81.1% | viability [5] 84.7% | inhibition [6] 1.08% | RAM network inhibition [7] -0.1%

CCC(C)C1C(C#N)=C(N)OC2=C1C(=O)CC(C)(C)C2 (stereo not given)
inactive: growth inhibition [1] -10.1% | growth inhibition [2] -15.1% | viability increase [3] -3.48% | viability [4] 103% | viability [5] 86.5% | inhibition [6] 1.31% | RAM network inhibition [7] 6.21%
